In general, Kd refers to the concentration at which binding is half-saturated. A word on the inhibition in vivo: it is the relative decrease from the control value, in per cent. What is called bioavailability is the share of a dose that reaches the circulation, judged against a reference dose that is usually intravenous. The Cmax is the highest concentration seen after dosing. What is called half-life is the time in which the quantity being followed falls by half. As usually defined, the inhibition is the change of the read-out against control, counted positive when it falls. Broadly, the AUC(0-inf) is total exposure, with the tail of the curve extrapolated. As a reminder, the IC50 is the point on the concentration scale where inhibition reaches its midpoint. The term EC50 denotes the concentration that produces a half-maximal response.

Consider 1 compound from ChEMBL document CHEMBL2029242 (J Med Chem, 2012).

Data set [1] has as its target Serine/threonine-protein kinase B-raf (Homo sapiens, UniProt P15056). The data set is described as follows: Inhibition of wild type BRAF in human HEK293 cells after 1 hr by competition binding assay. It is filed as cell-based. In short, it runs like this:
(§1)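 KINOMEscan competition binding. Binding reactions ran at rt for 1 h. Unbound kinase was captured on an immobilized affinity ligand and quantified by qPCR. Each kinase was tested individually.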

In data set [2] the test system is Mus musculus. The data set is described as follows: Inhibition of BRAF V600E mutant-mediated MEK phosphorylation in human COLO205 cells xenografted in athymic nude mouse at 55 mg/kg, po after 2 hrs. It is filed as functional. To be noted: COLO 205, 2 h. The procedure, abridged: (§2)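 Mice bearing Colo-205 xenografts got one oral dose in 22% HPβCD; vehicle controls were run. Tumors were collected at time points over 24 h and lysed. pMEK and total MEK in the lysates were measured by immunoblotting and ELISA, and pMEK was normalized to total MEK.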
In general terms: A xenograft is tissue or cells of one species grown in another, often human tumour cells in immunodeficient mice.

Data set [3] is described as follows: Oral bioavailability in Sprague-Dawley rat at 10 mg/kg. It is filed as ADME, organism-based. The note with it: in vivo. In short, it runs like this: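 Male Sprague-Dawley rats (250–350 g, jugular-catheterized) received a single dose either iv at 1 mg/kg in 3:1 PEG400/water (n = 2) or po at 10 mg/kg in Pharmatek #6 (n = 3). Plasma was sampled at 5 min (iv only), 15 and 30 min, and 1, 2, 4, 6 and 24 h. Samples were analyzed by LC-MS/MS after acetonitrile precipitation. Parameters came from noncompartmental linear-trapezoidal analysis of individual animals.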

A short description of data set [4]: Clearance in Sprague-Dawley rat at 1 mg/kg, iv and 10 mg/kg, po. It is filed as ADME, organism-based. To be noted: in vivo. The procedure, abridged:
(§3)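 Single-dose PK. Rats: male Sprague−Dawley, jugular-catheterized, 1 mg/kg iv in 3:1 PEG400/water (n = 2) and 10 mg/kg po in Pharmatek #6 (n = 3). Female athymic nude mice: 100 mg/kg po in Pharmatek #6 (n = 3). Beagle dogs and male cynomolgus monkeys (n = 3): crossover, 1 mg/kg iv and 10 mg/kg po in 22% HPβCD, overnight fast. Plasma LC-MS/MS to 24 h; noncompartmental parameters, mean ± SD.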

A short description of data set [5]: Cmax in beagle dog at 10 mg/kg, po. Details: dose 10 mg/kg, route oral. It is filed as ADME, organism-based, Canis lupus familiaris. To be noted: in vivo. The procedure, abridged: as §3
The target of another data set is Aurora kinase A (Homo sapiens, UniProt O14965). The data set is described as follows: Inhibition of Aurora A in human HEK293 cells after 1 hr by competition binding assay. It is filed as cell-based. The procedure, abridged: as §1
Chain of Aurora kinase A (O14965 whole entry): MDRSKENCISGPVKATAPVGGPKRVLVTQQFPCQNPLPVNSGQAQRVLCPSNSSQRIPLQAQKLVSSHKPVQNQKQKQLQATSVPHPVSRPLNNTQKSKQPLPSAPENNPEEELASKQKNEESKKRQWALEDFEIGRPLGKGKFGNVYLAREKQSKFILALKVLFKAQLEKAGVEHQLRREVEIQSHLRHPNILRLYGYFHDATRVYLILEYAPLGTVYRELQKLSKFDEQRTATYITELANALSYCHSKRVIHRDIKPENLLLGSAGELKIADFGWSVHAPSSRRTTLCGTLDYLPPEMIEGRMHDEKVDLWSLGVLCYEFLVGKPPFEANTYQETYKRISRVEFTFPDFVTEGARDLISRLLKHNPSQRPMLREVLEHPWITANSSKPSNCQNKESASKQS
A short description of data set [6]: Clearance in Cynomolgus monkey at 1 mg/kg, iv and 10 mg/kg, po. It counts as ADME, organism-based, Macaca fascicularis. To be noted: in vivo. The procedure, abridged: as §3
Data set [7] relates to Mus musculus. The data set is described as follows: Inhibition of BRAF V600E mutant-mediated MEK phosphorylation in human COLO205 cells xenografted in athymic nude mouse at 30 mg/kg, po after 2 hrs. It is filed as functional. To be noted: COLO 205, 2 h. The procedure, abridged:
as §2

In data set [8] the target is Mitogen-activated protein kinase 3 (Homo sapiens, UniProt P27361). The data set is described as follows: Inhibition of ERK1 in human HEK293 cells after 1 hr by competition binding assay. It is filed as cell-based. The procedure, abridged:
as §1

Data set [9] in a line: Half life in human liver microsomes. It is filed as ADME, Microsome. The procedure, abridged:
(§4)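 Pooled liver microsomes (0.5 mg/mL) in 0.1 M phosphate pH 7.4 with 6.5 mM MgCl2 and compound at 1 μM (0.2% DMSO). NADPH (1 mM) started the reaction at 37 °C, with minus-NADPH and testosterone controls. Aliquots taken at 0, 5, 15, 30 and 60 min were quenched in acetonitrile; duplicates.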
In general terms: Liver microsomes are a subcellular fraction often used to study metabolism.

For the next data set, the system named is COLO 205. The data set is described as follows: Antitumor activity against human COLO205 cells xenografted in athymic nude mouse assessed as partial tumor regression at 30 mg/kg, po bid for 14 days. It is filed as functional. The procedure, abridged:
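Athymic nude mice carried subcutaneous flank Colo-205 xenografts (1 × 10^6 cells), randomized at 150−200 mm3 (n = 10/group). Oral dosing BID for 14 days in 22% HPβCD against vehicle controls. Caliper volumes W2(L/2) taken three times weekly. Partial regression: volume fell in ≥3 successive measurements to below the starting volume while the tumor stayed palpable.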

Another data set addresses hERG (KCNH2) (Homo sapiens, UniProt Q12809). The data set is described as follows: Inhibition of human ERG at 10 uM. The procedure, abridged: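 Whole-cell patch clamp on CHO cells stably expressing hERG. Baseline was set in external solution with 0.1% DMSO. Test article was then applied until steady state, up to 12 min.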
A short description of data set [10]: Intrinsic clearance in Cynomolgus monkey liver microsomes. It is filed as ADME, Macaca fascicularis, Microsome. In short, it runs like this: as §4
Data set [11] in a line: AUC (infinity) in Cynomolgus monkey at 10 mg/kg, po. It is filed as ADME, organism-based, Macaca fascicularis. Set-up: dose 10 mg/kg, route oral, time infinity. The note with it: plasma. In short, it runs like this:
as §3

Another data set deals with A-375. The data set is described as follows: Cytotoxicity against human A375 cells expressing BRAF V600E mutant after 72 hrs by cell titer blue assay. It is filed as functional, cell-based. The note with it: A-375, 72 h. In short, it runs like this: (§5)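 Cells were grown in ATCC-recommended media and kept overnight in 0.5% serum. They were then exposed to compound for 72 h, and Cell Titer Blue was added for 3 h. EC50 came from fluorometric concentration−response curves, run in duplicate and repeated at least once.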
A general note: Alamar Blue is a resazurin reagent that responds to reducing activity.

Data set [12] deals with Phosphatidylinositol 4,5-bisphosphate 3-kinase catalytic subunit alpha isoform (Homo sapiens, UniProt P42336). The data set is described as follows: Inhibition of PIK3-CA in human HEK293 cells after 1 hr by competition binding assay. It is filed as cell-based. The procedure, abridged:
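Unbound kinase was captured on immobilized affinity ligand and quantified by qPCR. Kd came from eleven serial 3-fold dilutions, as the mean of duplicates.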

The next data set relates to Liver microsomes. The data set is described as follows: Intrinsic clearance in human liver microsomes. It counts as ADME, Microsome. The procedure, abridged:
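Pooled liver microsomes (0.5 mg/mL) were premixed with 0.1 M phosphate buffer pH 7.4, 6.5 mM MgCl2 and test compound (1 μM final, 0.2% DMSO). NADPH (1 mM) started the reaction at 37 °C, in duplicate. Minus-NADPH and testosterone controls were included. Aliquots were taken at 0, 5, 15, 30 and 60 min and quenched in acetonitrile containing internal standard.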

Data set [13] is described as follows: Volume of distribution in Cynomolgus monkey at 1 mg/kg, iv and 10 mg/kg, po. It is filed as ADME, organism-based, Macaca fascicularis. To be noted: in vivo. In short, it runs like this:
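Male non-naive cynomolgus monkeys (2.6–3.4 kg) and beagle dogs (10.3–11.9 kg), n = 3 each, were dosed in a crossover design with a ≥7-day washout. Doses were 10 mg/kg by nasogastric gavage and 1 mg/kg as a saphenous iv bolus, both free base in 22% HPβCD. Animals were fasted overnight until about 4 h post dose. Femoral plasma was sampled from predose to 24 h and analyzed by LC-MS/MS. Parameters came from noncompartmental analysis; mean ± SD reported.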

Data set [14] in a line: Clearance in beagle dog at 1 mg/kg, iv and 10 mg/kg, po. It is filed as ADME, organism-based, Canis lupus familiaris. The note with it: in vivo. The procedure, abridged: as §3
Data set [15] concerns the target Dual specificity mitogen-activated protein kinase kinase 2 (Homo sapiens, UniProt P36507). The data set is described as follows: Inhibition of MEK2 in human HEK293 cells after 1 hr by competition binding assay. It is filed as cell-based. The procedure, abridged: as §1
The subject of the next data set is HCT-116. The data set is described as follows: Cytotoxicity against human HCT116 cells expressing wild type BRAF after 72 hrs by cell titer blue assay. It is filed as functional, cell-based. The note with it: HCT-116, 72 h. The procedure, abridged: as §5
The test system of data set [16] is Mus musculus. The data set is described as follows: Toxicity in athymic nude mouse xenografted with human COLO205 cells at 10 mg/kg, po bid for 14 days. It is filed as organism-based, COLO 205. Set-up: dose 10 mg/kg, route oral. The note with it: in vivo, 336 h. The procedure, abridged: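 Athymic nude mice (20–25 g) were inoculated subcutaneously in the flank with 1×10^6 Colo-205 cells. At 150–200 mm3 they were randomized (n = 10/group) to oral vehicle (22% HPβCD) or 10, 30 or 100 mg/kg BID for 14 days. Calipers were used three times weekly. Body weight and behavior were monitored, with 7–10 days of follow-up after dosing. Partial regression meant volume falling in ≥3 successive measurements, ending below baseline but still palpable.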

Molecules are shown by their SMILES.

Chain of Serine/threonine-protein kinase B-raf (P15056 whole entry): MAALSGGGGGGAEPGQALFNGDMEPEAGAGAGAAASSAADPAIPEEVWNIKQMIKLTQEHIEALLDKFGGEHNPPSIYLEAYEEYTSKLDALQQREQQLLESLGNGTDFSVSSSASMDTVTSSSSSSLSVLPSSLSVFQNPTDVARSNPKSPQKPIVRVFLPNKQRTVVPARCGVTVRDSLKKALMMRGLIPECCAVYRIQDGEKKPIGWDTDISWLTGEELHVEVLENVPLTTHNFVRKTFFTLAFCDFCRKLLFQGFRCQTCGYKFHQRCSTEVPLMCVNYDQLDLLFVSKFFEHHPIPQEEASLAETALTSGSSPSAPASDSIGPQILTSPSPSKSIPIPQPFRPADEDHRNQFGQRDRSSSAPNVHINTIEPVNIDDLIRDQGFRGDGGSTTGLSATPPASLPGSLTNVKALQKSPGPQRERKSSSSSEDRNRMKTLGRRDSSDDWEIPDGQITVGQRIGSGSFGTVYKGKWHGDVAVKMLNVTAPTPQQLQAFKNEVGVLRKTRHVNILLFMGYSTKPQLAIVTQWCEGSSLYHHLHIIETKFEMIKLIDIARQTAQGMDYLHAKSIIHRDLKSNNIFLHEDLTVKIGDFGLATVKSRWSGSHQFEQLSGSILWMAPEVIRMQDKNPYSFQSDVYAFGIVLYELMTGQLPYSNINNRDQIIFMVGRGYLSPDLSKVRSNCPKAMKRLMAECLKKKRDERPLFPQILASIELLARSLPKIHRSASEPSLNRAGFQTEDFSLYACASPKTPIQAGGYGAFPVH
Chain of Mitogen-activated protein kinase 3 (P27361 whole entry): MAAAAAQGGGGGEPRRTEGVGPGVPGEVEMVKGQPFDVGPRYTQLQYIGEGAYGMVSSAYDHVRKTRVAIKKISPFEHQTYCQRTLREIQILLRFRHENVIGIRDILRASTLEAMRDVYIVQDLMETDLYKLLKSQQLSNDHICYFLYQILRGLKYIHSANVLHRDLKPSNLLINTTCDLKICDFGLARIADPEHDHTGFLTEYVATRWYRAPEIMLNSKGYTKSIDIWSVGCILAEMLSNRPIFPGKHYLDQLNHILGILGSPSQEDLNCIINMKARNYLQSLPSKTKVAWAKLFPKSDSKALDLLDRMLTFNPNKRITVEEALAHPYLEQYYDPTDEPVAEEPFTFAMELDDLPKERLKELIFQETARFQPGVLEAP
Chain of hERG (KCNH2) (Q12809 whole entry): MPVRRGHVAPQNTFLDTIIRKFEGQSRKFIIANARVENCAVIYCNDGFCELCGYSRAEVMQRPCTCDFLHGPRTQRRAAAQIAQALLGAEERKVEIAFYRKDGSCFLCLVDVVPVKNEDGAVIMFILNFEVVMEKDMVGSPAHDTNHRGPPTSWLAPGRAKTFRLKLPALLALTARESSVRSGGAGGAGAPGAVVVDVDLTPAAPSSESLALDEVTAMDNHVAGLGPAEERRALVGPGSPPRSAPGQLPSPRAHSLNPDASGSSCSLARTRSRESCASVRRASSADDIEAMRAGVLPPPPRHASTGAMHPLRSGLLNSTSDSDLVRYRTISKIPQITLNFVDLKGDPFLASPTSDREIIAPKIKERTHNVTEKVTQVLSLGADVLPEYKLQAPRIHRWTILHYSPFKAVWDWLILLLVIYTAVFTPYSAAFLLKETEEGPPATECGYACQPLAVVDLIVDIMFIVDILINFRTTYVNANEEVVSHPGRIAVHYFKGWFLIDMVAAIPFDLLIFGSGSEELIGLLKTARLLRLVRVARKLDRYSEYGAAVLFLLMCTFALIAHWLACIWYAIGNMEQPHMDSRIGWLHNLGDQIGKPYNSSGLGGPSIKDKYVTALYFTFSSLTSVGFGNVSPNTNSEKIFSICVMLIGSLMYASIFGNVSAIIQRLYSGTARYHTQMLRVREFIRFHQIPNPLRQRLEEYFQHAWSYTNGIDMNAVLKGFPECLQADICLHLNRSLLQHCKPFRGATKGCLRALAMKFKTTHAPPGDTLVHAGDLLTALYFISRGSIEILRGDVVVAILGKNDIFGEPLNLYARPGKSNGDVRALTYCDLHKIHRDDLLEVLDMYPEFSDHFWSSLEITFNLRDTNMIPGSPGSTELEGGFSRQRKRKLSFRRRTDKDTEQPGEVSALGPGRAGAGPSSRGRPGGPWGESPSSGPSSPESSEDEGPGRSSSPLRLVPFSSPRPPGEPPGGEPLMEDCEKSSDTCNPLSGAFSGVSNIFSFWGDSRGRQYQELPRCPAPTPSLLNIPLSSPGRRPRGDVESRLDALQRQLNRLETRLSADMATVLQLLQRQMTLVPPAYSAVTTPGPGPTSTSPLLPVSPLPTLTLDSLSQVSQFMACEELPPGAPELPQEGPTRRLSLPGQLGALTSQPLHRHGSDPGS
Chain of Phosphatidylinositol 4,5-bisphosphate 3-kinase catalytic subunit alpha isoform (P42336 whole entry, canonical isoform): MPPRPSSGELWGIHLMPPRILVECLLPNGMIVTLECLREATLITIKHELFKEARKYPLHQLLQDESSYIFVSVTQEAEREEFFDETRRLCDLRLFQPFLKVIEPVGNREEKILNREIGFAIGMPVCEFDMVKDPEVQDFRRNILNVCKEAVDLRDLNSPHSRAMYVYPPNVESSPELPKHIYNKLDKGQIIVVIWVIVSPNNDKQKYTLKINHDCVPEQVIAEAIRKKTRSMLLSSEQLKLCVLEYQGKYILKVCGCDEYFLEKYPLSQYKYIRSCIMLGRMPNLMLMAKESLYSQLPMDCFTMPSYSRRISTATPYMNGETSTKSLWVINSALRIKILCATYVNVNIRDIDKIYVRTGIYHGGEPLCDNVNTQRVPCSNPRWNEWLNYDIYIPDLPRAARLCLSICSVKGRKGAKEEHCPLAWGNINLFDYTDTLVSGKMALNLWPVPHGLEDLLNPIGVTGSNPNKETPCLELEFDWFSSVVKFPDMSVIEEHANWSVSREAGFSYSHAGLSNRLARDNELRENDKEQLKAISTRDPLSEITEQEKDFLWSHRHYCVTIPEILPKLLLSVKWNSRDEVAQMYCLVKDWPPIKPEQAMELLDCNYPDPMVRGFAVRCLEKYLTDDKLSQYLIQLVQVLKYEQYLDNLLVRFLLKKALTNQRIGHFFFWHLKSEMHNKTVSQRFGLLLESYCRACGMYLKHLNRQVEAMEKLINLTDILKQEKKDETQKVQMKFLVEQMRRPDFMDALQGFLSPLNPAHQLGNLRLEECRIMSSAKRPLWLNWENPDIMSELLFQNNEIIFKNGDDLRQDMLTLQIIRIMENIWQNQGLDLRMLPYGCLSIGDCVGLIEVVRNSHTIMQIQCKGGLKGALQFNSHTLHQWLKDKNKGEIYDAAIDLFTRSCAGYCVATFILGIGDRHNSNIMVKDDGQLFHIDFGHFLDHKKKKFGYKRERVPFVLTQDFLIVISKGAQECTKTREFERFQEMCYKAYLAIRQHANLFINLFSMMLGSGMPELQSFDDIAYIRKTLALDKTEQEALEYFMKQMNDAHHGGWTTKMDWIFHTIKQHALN
Chain of Dual specificity mitogen-activated protein kinase kinase 2 (P36507 whole entry): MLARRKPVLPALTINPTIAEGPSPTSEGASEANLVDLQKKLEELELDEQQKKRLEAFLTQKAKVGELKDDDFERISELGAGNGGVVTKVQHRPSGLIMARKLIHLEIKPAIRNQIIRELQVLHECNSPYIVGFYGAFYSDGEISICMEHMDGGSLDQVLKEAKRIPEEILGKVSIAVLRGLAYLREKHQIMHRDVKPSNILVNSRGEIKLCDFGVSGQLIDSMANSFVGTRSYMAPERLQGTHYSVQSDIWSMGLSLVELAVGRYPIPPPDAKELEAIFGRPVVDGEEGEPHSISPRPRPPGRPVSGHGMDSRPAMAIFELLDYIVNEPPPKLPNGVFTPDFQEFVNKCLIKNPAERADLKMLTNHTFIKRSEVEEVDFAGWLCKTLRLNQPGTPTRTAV

In the case of `COc1cc2ncnc(Oc3cccc(NC(=O)Nc4cc(C(C)(C)C(F)(F)F)on4)c3)c2cc1OC` [CEP-32496], the Kd in [1] was 0.036 µM; at Aurora kinase A, over 10 µM; in [8], over 10 µM; in [12], over 10 µM; in data set [15], 8.3 µM. In the data set on Mus musculus [2], 55 mg/kg produced 75% inhibition in vivo. In addition, the bioavailability in data set [3] was determined as 94%. The values for the clearance in data set [4], in [6] and in data set [14] were 0.204 L/h/kg, 0.402 L/h/kg and 0.3 L/h/kg, respectively. In [5], this compound gave a Cmax of 5.2 µM. Moreover, the inhibition in vivo at 30 mg/kg in the data set with Mus musculus [7] was determined as 50%. This compound had a half-life in data set [9] of over 1 h. Besides, the Activity is recorded as 40% in the data set with COLO 205 and “Non-toxic” with Mus musculus [16]. On hERG (KCNH2), this compound yielded an inhibition at 10 µM of under 10%. In addition, the CLH (in data set [10]; in the data set with Liver microsomes) was under 23 µL/min/mg each time. The AUC(0-inf) in data set [11] came out at 92.2 µM·h. The compound further registered a 50% inhibitory concentration (IC50) in the data set with A-375 of 0.078 µM. In data set [13], the Vd was 2.5 L/kg. The compound further showed a concentration giving a half-maximal response (EC50) in the data set on HCT-116 of 0.669 µM.
